{"source": "ChEMBL document CHEMBL3259728", "about": "“Design, synthesis and biological evaluation of some novel substituted quinazolines as antitumor agents” (2014)", "assay_type_in_all_cases": "functional", "key": {"HT-29 [1]": {"test_system": "HT-29", "test": "Growth inhibition of human HT-29 cells assessed as cell growth at 10^-4 M after 48 hrs by SRB assay", "details": "HT-29, 48 h, read-out: Activity"}, "[2]": {"test": "Growth inhibition of human HCC2998 cells assessed as cell growth at 10^-4 M after 48 hrs by SRB assay", "details": "HCC 2998, 48 h, read-out: Activity"}, "[3]": {"test": "Growth inhibition of human OVCAR8 cells assessed as cell growth at 10^-8 M after 48 hrs by SRB assay", "details": "OVCAR-8, 48 h, read-out: Activity"}, "NCI-H23": {"test_system": "NCI-H23", "test": "Growth inhibition of human NCI-H23 cells assessed as cell growth at 10^-8 M after 48 hrs by SRB assay", "details": "NCI-H23, 48 h, read-out: Activity"}, "PC-3 [4]": {"test_system": "PC-3", "test": "Growth inhibition of human PC3 cells assessed as cell growth at 10^-5 M after 48 hrs by SRB assay", "details": "PC-3, 48 h, read-out: Activity"}, "[5]": {"test": "Growth inhibition of human UO31 cells assessed as cell growth at 10^-6 M after 48 hrs by SRB assay", "details": "UO-31, 48 h, read-out: Activity"}, "MDA-MB-435": {"test_system": "MDA-MB-435", "test": "Growth inhibition of human MDA-MB-435 cells assessed as cell growth at 10^-5 M after 48 hrs by SRB assay", "details": "MDA-MB-435, 48 h, read-out: Activity"}, "[6]": {"test": "Growth inhibition of human LOXIMVI cells assessed as cell growth at 10^-5 M after 48 hrs by SRB assay", "details": "LOX IMVI, read-out: Activity"}, "NCI-H226": {"test_system": "NCI-H226", "test": "Growth inhibition of human NCI-H226 cells assessed as cell growth at 10^-5 M after 48 hrs by SRB assay", "details": "NCI-H226, 48 h, read-out: Activity"}, "PC-3 [7]": {"test_system": "PC-3", "test": "Growth inhibition of human PC3 cells assessed as cell growth at 10^-8 M after 48 hrs by SRB assay", "details": "PC-3, 48 h, read-out: Activity"}, "SNB-75": {"test_system": "SNB-75", "test": "Cytotoxicity against human SNB75 cells after 48 hrs by SRB assay", "details": "SNB-75, 48 h", "how_it_was_run": "(§1)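 NCI 60-cell-line panel of human tumour lines from nine cancer types. Continuous 48 h exposure at five 10-fold dilutions from 10^-4 to 10^-8 M, with 5-FU as positive control. SRB protein stain read spectrophotometrically at time zero, untreated control and each concentration. GI50, TGI and LC50 were derived from the [(Ti−Tz)/(C−Tz)]×100 growth relations, and out-of-range values are given as > or < the tested limits.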"}, "MDA-MB-231 [8]": {"test_system": "MDA-MB-231", "test": "Cytotoxicity against human MDA-MB-231 cells after 48 hrs by SRB assay", "details": "MDA-MB-231, 48 h", "how_it_was_run": "as §1"}, "[9]": {"test": "Cytotoxicity against human Hs578T cells after 48 hrs by SRB assay", "details": "Hs-578T", "how_it_was_run": "as §1"}, "[10]": {"test": "Growth inhibition of human HOP92 cells assessed as cell growth at 10^-6 M after 48 hrs by SRB assay", "details": "HOP-92, 48 h, read-out: Activity"}, "T47D": {"test_system": "T47D", "test": "Growth inhibition of human T47D cells assessed as cell growth at 10^-7 M after 48 hrs by SRB assay", "details": "read-out: Activity"}, "SN12C": {"test_system": "SN12C", "test": "Growth inhibition of human SN12C cells assessed as cell growth at 10^-7 M after 48 hrs by SRB assay", "details": "read-out: Activity"}, "SK-MEL-5": {"test_system": "SK-MEL-5", "test": "Growth inhibition of human SK-MEL-5 cells assessed as cell growth at 10^-7 M after 48 hrs by SRB assay", "details": "SK-MEL-5, 48 h, read-out: Activity"}, "SR": {"test_system": "SR", "test": "Growth inhibition of human SR cells assessed as cell growth at 10^-7 M after 48 hrs by SRB assay", "details": "read-out: Activity"}, "MDA-MB-231 [11]": {"test_system": "MDA-MB-231", "test": "Growth inhibition of human MDA-MB-231 cells assessed as cell growth at 10^-8 M after 48 hrs by SRB assay", "details": "MDA-MB-231, 48 h, read-out: Activity"}, "MCF7": {"test_system": "MCF7", "test": "Growth inhibition of human MCF7 cells assessed as cell growth at 10^-8 M after 48 hrs by SRB assay", "details": "MCF7, 48 h, read-out: Activity"}, "HT-29 [12]": {"test_system": "HT-29", "test": "Cytotoxicity against human HT-29 cells after 48 hrs by SRB assay", "details": "HT-29, 48 h", "how_it_was_run": "as §1"}, "CCRF-CEM": {"test_system": "CCRF-CEM", "test": "Cytotoxicity against human CCRF-CEM cells after 48 hrs by SRB assay", "how_it_was_run": "as §1"}, "[13]": {"details": "read-out: LC50 (the source's name)"}, "[14]": {"details": "read-out: pLC50 (the source's name) (converted)"}}, "data": [{"smiles": "Cc1ccc(-c2nc3ccc(Cl)cc3c(=O)n2/N=C/c2ccccc2)cc1", "values": [{"measurement": "growth at 100 µM", "setting": "HT-29 [1]", "value": 45, "unit": "%"}, {"measurement": "growth at 100 µM", "setting": "[2]", "value": 88, "unit": "%"}, {"measurement": "growth at 0.01 µM", "setting": "[3]", "value": 101, "unit": "%"}, {"measurement": "growth at 0.01 µM", "setting": "NCI-H23", "value": 98, "unit": "%"}, {"measurement": "growth at 10 µM", "setting": "PC-3 [4]", "value": 66, "unit": "%"}, {"measurement": "growth at 1 µM", "setting": "[5]", "value": 60, "unit": "%"}, {"measurement": "growth at 10 µM", "setting": "MDA-MB-435", "value": 59, "unit": "%"}, {"measurement": "growth at 10 µM", "setting": "[6]", "value": 63, "unit": "%"}, {"measurement": "growth at 10 µM", "setting": "NCI-H226", "value": 38, "unit": "%"}, {"measurement": "growth at 0.01 µM", "setting": "PC-3 [7]", "value": 92, "unit": "%"}, {"measurement": "GI50", "setting": "SNB-75; read-out: GI50", "value": 1.39, "unit": "µM"}, {"measurement": "CC50", "setting": "SNB-75; [13]", "value": "> 100", "unit": "µM"}, {"measurement": "TGI", "setting": "SNB-75; read-out: TGI", "value": 4.74, "unit": "µM"}, {"measurement": "GI50", "setting": "SNB-75; read-out: pGI50 (converted)", "value": 1.38, "unit": "µM"}, {"measurement": "CC50", "setting": "SNB-75; [14]", "value": "> 100", "unit": "µM"}, {"measurement": "TGI", "setting": "SNB-75; read-out: pTGI (converted)", "value": 4.79, "unit": "µM"}, {"measurement": "GI50", "setting": "MDA-MB-231 [8]; read-out: GI50", "value": 4.21, "unit": "µM"}, {"measurement": "LC50", "setting": "MDA-MB-231 [8]; read-out: LC50", "value": "> 100", "unit": "µM"}, {"measurement": "TGI", "setting": "MDA-MB-231 [8]; read-out: TGI", "value": "> 100", "unit": "µM"}, {"measurement": "GI50", "setting": "MDA-MB-231 [8]; read-out: pGI50 (converted)", "value": 4.17, "unit": "µM"}, {"measurement": "LC50", "setting": "MDA-MB-231 [8]; read-out: pLC50 (converted)", "value": "> 100", "unit": "µM"}, {"measurement": "TGI", "setting": "MDA-MB-231 [8]; read-out: pTGI", "value": "> 100", "unit": "µM"}, {"measurement": "GI50", "setting": "[9]; read-out: GI50", "value": 2.62, "unit": "µM"}, {"measurement": "LC50 (concentration giving 50% net cell kill)", "setting": "[9]; read-out: LC50", "value": "> 100", "unit": "µM"}, {"measurement": "TGI", "setting": "[9]; read-out: TGI", "value": 17.2, "unit": "µM"}, {"measurement": "GI50", "setting": "[9]; read-out: pGI50 (converted)", "value": 2.63, "unit": "µM"}, {"measurement": "LC50 (concentration giving 50% net cell kill)", "setting": "[9]; read-out: pLC50 (converted)", "value": "> 100", "unit": "µM"}, {"measurement": "TGI", "setting": "[9]; read-out: pTGI (converted)", "value": 17.4, "unit": "µM"}, {"measurement": "growth at 1 µM", "setting": "[10]", "value": 85, "unit": "%"}, {"measurement": "growth at 0.1 µM", "setting": "T47D", "value": 88, "unit": "%"}, {"measurement": "growth at 0.1 µM", "setting": "SN12C", "value": 92, "unit": "%"}, {"measurement": "growth at 0.1 µM", "setting": "SK-MEL-5", "value": 92, "unit": "%"}, {"measurement": "growth at 0.1 µM", "setting": "SR", "value": 93, "unit": "%"}, {"measurement": "growth at 0.01 µM", "setting": "MDA-MB-231 [11]", "value": 108, "unit": "%"}, {"measurement": "growth at 0.01 µM", "setting": "MCF7", "value": 93, "unit": "%"}, {"measurement": "GI50", "setting": "HT-29 [12]; read-out: GI50", "value": 60.2, "unit": "µM"}, {"measurement": "LC50", "setting": "HT-29 [12]; read-out: LC50", "value": "> 100", "unit": "µM"}, {"measurement": "TGI", "setting": "HT-29 [12]; read-out: TGI", "value": "> 100", "unit": "µM"}, {"measurement": "GI50", "setting": "HT-29 [12]; read-out: pGI50 (converted)", "value": 60.3, "unit": "µM"}, {"measurement": "LC50", "setting": "HT-29 [12]; read-out: pLC50 (converted)", "value": "> 100", "unit": "µM"}, {"measurement": "TGI", "setting": "HT-29 [12]; read-out: pTGI", "value": "> 100", "unit": "µM"}, {"measurement": "GI50", "setting": "CCRF-CEM; read-out: GI50", "value": "> 100", "unit": "µM"}, {"measurement": "CC50", "setting": "CCRF-CEM; [13]", "value": "> 100", "unit": "µM"}, {"measurement": "TGI", "setting": "CCRF-CEM; read-out: TGI", "value": "> 100", "unit": "µM"}, {"measurement": "GI50", "setting": "CCRF-CEM; read-out: pGI50 (converted)", "value": "> 100", "unit": "µM"}, {"measurement": "CC50", "setting": "CCRF-CEM; [14]", "value": "> 100", "unit": "µM"}, {"measurement": "TGI", "setting": "CCRF-CEM; read-out: pTGI", "value": "> 100", "unit": "µM"}]}]}
